Source: ChEMBL document CHEMBL4229571, “Development of 13H-benzo[f]chromeno[4,3-b][1,7]naphthyridines and their salts as potent cytotoxic agents and topoisomerase I/IIα inhibitors” (2018)
Several values for one entry are separate records, joined by “and”; a condition that tells them apart may be missing. Equal values may be shown once.

Key:
[1] = tested on: NCI-H23; experiment: Cytotoxicity against human NCI-H23 cells assessed as growth inhibition after 72 hrs by SRB assay; format: functional
Outline: (§1)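 SRB assay per NCI protocol: 2 × 10^3 cells/well seeded, compounds in DMSO/media added next day (day 0) in quadruplicate at 1 nM–10 μM final, DMSO <0.1%. After 72 h, TCA fixation overnight at 4°C, 0.4% SRB 1 h, dye dissolved in 10 mM Tris, A690 read; day 0 absorbance subtracted. GI50 = concentration giving 50% drop in net growth, mean of three experiments.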

[2] = tested on: HCT-15; experiment: Cytotoxicity against human HCT15 cells assessed as growth inhibition after 72 hrs by SRB assay; format: functional; outline: as §1
[3] = tested on: NUGC-3; experiment: Cytotoxicity against human NUGC3 cells assessed as growth inhibition after 72 hrs by SRB assay; format: functional; outline: as §1
[4] = tested on: ACHN; experiment: Cytotoxicity against human ACHN cells assessed as growth inhibition after 72 hrs by SRB assay; format: functional; outline: as §1
[5] = tested on: PC-3; experiment: Cytotoxicity against human PC3 cells assessed as growth inhibition after 72 hrs by SRB assay; format: functional; outline: as §1
[6] = tested on: MDA-MB-231; experiment: Cytotoxicity against human MDA-MB-231 cells assessed as growth inhibition after 72 hrs by SRB assay; format: functional; outline: as §1
[7] = target: T1, DNA topoisomerase 1 (Homo sapiens) (UniProt P11387); experiment: Inhibition of recombinant human DNA topoisomerase 1 at 100 uM using supercoiled pBR322 DNA as substrate after 30 mins by densitometric analysis relative to control
T1 sequence (whole entry): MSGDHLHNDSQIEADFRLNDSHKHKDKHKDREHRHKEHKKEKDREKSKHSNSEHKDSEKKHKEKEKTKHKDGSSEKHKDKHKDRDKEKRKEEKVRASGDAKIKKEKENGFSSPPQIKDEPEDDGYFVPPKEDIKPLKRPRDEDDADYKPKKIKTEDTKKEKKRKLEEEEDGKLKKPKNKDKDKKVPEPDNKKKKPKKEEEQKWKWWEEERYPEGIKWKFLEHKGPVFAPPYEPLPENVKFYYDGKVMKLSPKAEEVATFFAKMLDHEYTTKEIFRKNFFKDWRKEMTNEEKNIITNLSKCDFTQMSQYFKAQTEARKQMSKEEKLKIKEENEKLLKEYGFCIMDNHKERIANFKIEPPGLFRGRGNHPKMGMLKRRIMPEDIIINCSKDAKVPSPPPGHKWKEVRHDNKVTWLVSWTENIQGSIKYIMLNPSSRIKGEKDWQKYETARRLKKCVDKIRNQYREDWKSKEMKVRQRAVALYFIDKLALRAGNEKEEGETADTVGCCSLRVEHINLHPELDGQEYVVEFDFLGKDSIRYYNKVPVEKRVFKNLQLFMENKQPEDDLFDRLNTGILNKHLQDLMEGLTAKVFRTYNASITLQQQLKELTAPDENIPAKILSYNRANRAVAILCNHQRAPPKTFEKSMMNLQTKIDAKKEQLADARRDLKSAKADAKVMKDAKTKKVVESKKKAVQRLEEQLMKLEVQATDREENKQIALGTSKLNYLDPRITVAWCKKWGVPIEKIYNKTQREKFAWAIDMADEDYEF
Outline: (§2)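 Relaxation of 100 ng supercoiled pBR322 by 1 unit recombinant human topo I, 37 °C for 30 min, in 10 mM Tris-HCl pH 7.9, 150 mM NaCl, 0.1% BSA, 1 mM spermidine, 5% glycerol. Stopped with sarcosyl solution, run on 1% agarose/TAE at 15 V for 7 h, ethidium bromide stained, bands quantified by densitometry. Camptothecin as positive control. Compounds first screened at 100 μM; those over 30% inhibition retested at 20 μM.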

[8] = target: DNA topoisomerase 2-alpha (Homo sapiens) (UniProt P11388); experiment: Inhibition of recombinant human DNA topoisomerase 2-alpha at 100 uM using supercoiled pBR322 DNA as substrate after 30 mins by densitometric analysis relative to control
Outline: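 200 ng supercoiled pBR322 with 4 units human topo IIα, 30 min at 30 °C, in 10 mM Tris–HCl pH 7.9, 50 mM NaCl, 5 mM MgCl2, 1 mM EDTA, 1 mM ATP, 15 μg/mL BSA. Stopped with EDTA, run on 1% agarose/TAE at 60 V for 1 h, bands quantified by densitometry. Etoposide as positive control. Screening at 100 μM; above 30% inhibition, retested at 20 μM.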

[9] = target: T1, DNA topoisomerase 1 (Homo sapiens); experiment: Inhibition of recombinant human DNA topoisomerase 1 at 20 uM using supercoiled pBR322 DNA as substrate after 30 mins by densitometric analysis relative to control; outline: as §2
[10] = target: T1, DNA topoisomerase 1 (Homo sapiens); experiment: Potency index, ratio of test compound activity to camptothecin activity for recombinant human DNA topoisomerase 1 at 100 uM

Chain of DNA topoisomerase 2-alpha (Homo sapiens) (P11388 whole entry): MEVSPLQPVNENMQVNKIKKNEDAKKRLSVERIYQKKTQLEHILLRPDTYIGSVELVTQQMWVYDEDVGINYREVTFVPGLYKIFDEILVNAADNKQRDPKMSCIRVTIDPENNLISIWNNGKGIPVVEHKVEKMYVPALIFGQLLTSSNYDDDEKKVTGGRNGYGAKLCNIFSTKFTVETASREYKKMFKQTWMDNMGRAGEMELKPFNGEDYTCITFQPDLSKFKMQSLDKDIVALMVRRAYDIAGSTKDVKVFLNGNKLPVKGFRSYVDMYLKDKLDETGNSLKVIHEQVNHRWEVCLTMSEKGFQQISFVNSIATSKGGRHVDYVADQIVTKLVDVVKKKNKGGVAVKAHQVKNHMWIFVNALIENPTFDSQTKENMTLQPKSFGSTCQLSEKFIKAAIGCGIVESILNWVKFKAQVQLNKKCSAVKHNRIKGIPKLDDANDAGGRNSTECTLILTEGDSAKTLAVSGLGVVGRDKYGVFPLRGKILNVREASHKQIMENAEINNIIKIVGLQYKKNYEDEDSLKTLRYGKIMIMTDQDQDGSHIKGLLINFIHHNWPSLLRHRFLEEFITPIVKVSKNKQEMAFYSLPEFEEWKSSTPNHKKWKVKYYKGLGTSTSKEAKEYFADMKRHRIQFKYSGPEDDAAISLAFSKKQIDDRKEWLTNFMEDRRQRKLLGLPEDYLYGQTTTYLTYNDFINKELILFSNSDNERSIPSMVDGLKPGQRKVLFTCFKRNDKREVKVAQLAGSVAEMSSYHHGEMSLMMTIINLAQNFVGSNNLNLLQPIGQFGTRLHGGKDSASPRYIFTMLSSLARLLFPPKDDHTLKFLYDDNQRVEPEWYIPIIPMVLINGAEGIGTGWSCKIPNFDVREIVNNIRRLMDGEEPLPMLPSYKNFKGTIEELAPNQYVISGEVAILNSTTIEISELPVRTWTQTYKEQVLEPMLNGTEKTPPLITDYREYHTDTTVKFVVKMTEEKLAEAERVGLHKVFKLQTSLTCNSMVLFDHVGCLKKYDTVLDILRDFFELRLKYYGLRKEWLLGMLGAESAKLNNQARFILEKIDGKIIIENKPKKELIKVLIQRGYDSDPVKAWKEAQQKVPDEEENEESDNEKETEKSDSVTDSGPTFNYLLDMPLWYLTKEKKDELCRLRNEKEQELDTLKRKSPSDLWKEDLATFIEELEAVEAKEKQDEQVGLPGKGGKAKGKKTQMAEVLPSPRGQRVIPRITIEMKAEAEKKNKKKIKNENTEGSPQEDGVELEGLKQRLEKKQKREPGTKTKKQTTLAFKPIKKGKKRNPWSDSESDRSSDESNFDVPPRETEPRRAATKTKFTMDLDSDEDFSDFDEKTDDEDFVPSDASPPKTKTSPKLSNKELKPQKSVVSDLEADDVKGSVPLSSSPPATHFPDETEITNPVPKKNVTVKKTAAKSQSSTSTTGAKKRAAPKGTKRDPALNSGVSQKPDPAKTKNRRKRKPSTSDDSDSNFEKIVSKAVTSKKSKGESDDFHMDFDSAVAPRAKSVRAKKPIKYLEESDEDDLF

Row | Structure (SMILES) | GI50 ([1]; Homo sapiens, NCI-H23, 72 h) [µM] | GI50 ([2]; Homo sapiens, HCT-15, 72 h) [µM] | GI50 ([3]; Homo sapiens, NUGC-3, 72 h) [µM] | GI50 ([4]; Homo sapiens, ACHN, 72 h) [µM] | GI50 ([5]; Homo sapiens, PC-3, 72 h) [µM] | GI50 ([6]; Homo sapiens, MDA-MB-231, 72 h) [µM] | also measured
1 | c1ccc2c(c1)OCc1cc3c(cnc4ccccc43)nc1-2 | > 10 | > 10 | > 10 | > 10 | > 10 | > 10 | 
2 | Brc1ccc2c(c1)-c1nc3cnc4ccccc4c3cc1CO2 | > 10 | > 10 | > 10 | > 10 | > 10 | > 10 | 
3 | Cc1c2c(nc3cnc4ccccc4c13)-c1c(ccc3ccccc13)OC2 | > 10 | > 10 | > 10 | > 10 | > 10 | > 10 | 
4 | CC(C)(C)c1cc2c(c(C(C)(C)C)c1)OCc1cc3c(cnc4ccccc43)nc1-2 | > 10 | > 10 | > 10 | > 10 | > 10 | > 10 | 
5 | Clc1ccc2c(c1)-c1nc3cnc4ccccc4c3cc1CO2 [listing 1 of 3 here] | 1.19 | 1.57 | 2.21 |  | 1.5 |  | GI50 [4]: 2.56 µM; GI50 [6]: 2.72 µM
6 | Clc1ccc2c(c1)-c1nc3cnc4ccccc4c3cc1CO2 [listing 2 of 3 here] |  |  |  |  |  |  | inhibition [7]: 1.7% and 12.3%; inhibition [8]: 0%
7 | Cc1ccc2c(c1)-c1nc3cnc4ccccc4c3c(C)c1CO2 | > 10 | > 10 | > 10 | > 10 | > 10 | > 10 | 
8 | Cc1ccc(-c2c3c(nc4cnc5ccccc5c24)-c2ccccc2OC3)cc1 [listing 1 of 2 here] |  |  |  |  |  |  | GI50 [1]: 2.06 µM; GI50 [2]: 2.71 µM; GI50 [3]: 2.7 µM; GI50 [4]: 2.28 µM; GI50 [5]: 1.53 µM; GI50 [6]: 1.79 µM
9 | Fc1ccc2c(c1)-c1nc3cnc4ccccc4c3cc1CO2 [listing 1 of 3 here] |  |  |  |  |  |  | GI50 [1]: 1.03 µM; GI50 [2]: 1.56 µM; GI50 [3]: 1.37 µM; GI50 [4]: 1 µM; GI50 [5]: 1.27 µM; GI50 [6]: 1.23 µM
10 | COc1cccc2c1C(=O)c1c(O)c3c(c(O)c1C2=O)C[C@@](O)(C(=O)CO)C[C@@H]3O[C@H]1C[C@H](N)[C@H](O)[C@H](C)O1 [DOXORUBICIN] | 0.09 | 0.077 | 0.086 | 0.08 | 0.076 | 0.068 | 
11 | COc1cccc2c1OCc1c-2nc2cnc3ccccc3c2c1C [listing 1 of 3 here] | 1.56 | 1.79 | 2.62 | 2.19 | 1.61 | 1.52 | 
12 | Cc1c2c(nc3cnc4ccccc4c13)-c1cc(Cl)cc(Cl)c1OC2 | > 10 | > 10 | > 10 | > 10 | > 10 | > 10 | 
13 | Fc1ccc2c(c1)-c1nc3cnc4ccccc4c3cc1CO2 [listing 2 of 3 here] |  |  |  |  |  |  | inhibition [9]: 4.2%; inhibition [8]: 14.5% and 12.2%; Ratio [10]: 1.32
14 | COc1cccc2c1OCc1c-2nc2cnc3ccccc3c2c1C [listing 2 of 3 here] |  |  |  |  |  |  | inhibition [7]: 14.4% and 10.2%; inhibition [8]: 0% and 23.5%
15 | Cc1c2c(nc3cnc4ccccc4c13)-c1cc(C(C)(C)C)cc(C(C)(C)C)c1OC2 | > 10 | > 10 | > 10 | > 10 | > 10 | > 10 | 
16 | Clc1ccc2c(c1)-c1nc3cnc4ccccc4c3cc1CO2 [listing 3 of 3 here] |  |  |  |  |  |  | GI50 [1]: 0.9 µM; GI50 [2]: 1.09 µM; GI50 [3]: 1.16 µM; GI50 [4]: 1.08 µM; GI50 [5]: 1.67 µM; GI50 [6]: 1.05 µM
17 | Cc1ccc(-c2c3c(nc4cnc5ccccc5c24)-c2ccccc2OC3)cc1 [listing 2 of 2 here] |  | 4.23 | 3.85 | 2.4 |  |  | GI50 [1]: > 10 µM; GI50 [5]: 5.02 µM; GI50 [6]: 5.62 µM
18 | Cc1c2c(nc3cnc4ccccc4c13)-c1cc(Br)ccc1OC2 | > 10 | > 10 | > 10 | > 10 | > 10 | > 10 | 
19 | Fc1ccc2c(c1)-c1nc3cnc4ccccc4c3cc1CO2 [listing 3 of 3 here] | 1.87 | 2.19 | 1.85 |  |  | 2.2 | GI50 [4]: 3.21 µM; GI50 [5]: 2.79 µM
20 | COc1cccc2c1OCc1c-2nc2cnc3ccccc3c2c1C [listing 3 of 3 here] |  |  |  |  |  |  | GI50 [1]: 2.39 µM; GI50 [2]: 1.29 µM; GI50 [3]: 1.56 µM; GI50 [4]: 2.01 µM; GI50 [5]: 2.06 µM; GI50 [6]: 1.67 µM
21 | Cc1ccc2c(c1)-c1nc3cnc4ccccc4c3cc1CO2 | > 10 | > 10 | > 10 | > 10 | > 10 | > 10 | 
22 | c1ccc2c3c(ccc2c1)OCc1cc2c(cnc4ccccc42)nc1-3 | > 10 | > 10 | > 10 | > 10 | > 10 | > 10 | 
23 | Cc1c2c(nc3cnc4ccccc4c13)-c1cc(Cl)ccc1OC2 | > 10 | > 10 | > 10 | > 10 | > 10 | > 10 | 
24 | Cc1c2c(nc3cnc4ccccc4c13)-c1cc(F)ccc1OC2 | > 10 | > 10 | > 10 | > 10 | > 10 | > 10 | 
25 | COc1ccc(Br)c2c1OCc1c-2nc2cnc3ccccc3c2c1C | > 10 | > 10 | > 10 | > 10 | > 10 | > 10 | 
26 | Cc1ccc(-c2c3c(nc4cnc5ccccc5c24)-c2cc(Cl)ccc2OC3)cc1 | > 10 | > 10 | > 10 | > 10 | > 10 | > 10 | 
